We go through 11 compounds from ChEMBL document CHEMBL1154334, “Effect of the structure of adenosine mimic of bisubstrate-analog inhibitors on their activity towards basophilic protein kinases” (Bioorg Med Chem Lett, 2009).

Assay [1] has as its target Rho-associated protein kinase 2 (Homo sapiens, UniProt O75116). Put plainly: Displacement of ARC583 from ROCK2.
The target in assay [2] is T1, cAMP-dependent protein kinase catalytic subunit alpha (Homo sapiens, UniProt P17612). Put plainly: Inhibition of PKACalpha in presence of […].
Assay [3] has as its target RAC-gamma serine/threonine-protein kinase (Homo sapiens, UniProt Q9Y243). Put plainly: Inhibition of PKBgamma in presence of 100 uM ATP. The procedure, abridged:
(§1)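 Kinetic phosphorylation assays with PKA catalytic subunit (PKAc) or PKB catalytic subunit (PKBc) at fixed ATP. ATP Km values taken as 20 for PKAc and 100 for PKBc.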

In assay [4] the target is T1, cAMP-dependent protein kinase catalytic subunit alpha. Nature of the assay: Inhibition of PKACalpha in presence of 100 uM ATP. In outline: as §1

A word on the Kd: it is the free concentration of one partner at which half of the binding sites on the other are occupied at equilibrium, for simple one-to-one binding. The low end stands for tighter binding, the high end for weaker binding. The term IC50 denotes the concentration needed to halve the response being measured.

SMILES strings stand for the structures. Where a SMILES comes first, the peptide text is derived from it. [ ]: non-standard residue; d: D form. The star is where a group is joined. X1 = Nc1nccc(-c2ccc(C(=O)*)s2)n1; Ahx = NCCCCCC(=O)O

Sequence of Rho-associated protein kinase 2 (O75116 whole entry): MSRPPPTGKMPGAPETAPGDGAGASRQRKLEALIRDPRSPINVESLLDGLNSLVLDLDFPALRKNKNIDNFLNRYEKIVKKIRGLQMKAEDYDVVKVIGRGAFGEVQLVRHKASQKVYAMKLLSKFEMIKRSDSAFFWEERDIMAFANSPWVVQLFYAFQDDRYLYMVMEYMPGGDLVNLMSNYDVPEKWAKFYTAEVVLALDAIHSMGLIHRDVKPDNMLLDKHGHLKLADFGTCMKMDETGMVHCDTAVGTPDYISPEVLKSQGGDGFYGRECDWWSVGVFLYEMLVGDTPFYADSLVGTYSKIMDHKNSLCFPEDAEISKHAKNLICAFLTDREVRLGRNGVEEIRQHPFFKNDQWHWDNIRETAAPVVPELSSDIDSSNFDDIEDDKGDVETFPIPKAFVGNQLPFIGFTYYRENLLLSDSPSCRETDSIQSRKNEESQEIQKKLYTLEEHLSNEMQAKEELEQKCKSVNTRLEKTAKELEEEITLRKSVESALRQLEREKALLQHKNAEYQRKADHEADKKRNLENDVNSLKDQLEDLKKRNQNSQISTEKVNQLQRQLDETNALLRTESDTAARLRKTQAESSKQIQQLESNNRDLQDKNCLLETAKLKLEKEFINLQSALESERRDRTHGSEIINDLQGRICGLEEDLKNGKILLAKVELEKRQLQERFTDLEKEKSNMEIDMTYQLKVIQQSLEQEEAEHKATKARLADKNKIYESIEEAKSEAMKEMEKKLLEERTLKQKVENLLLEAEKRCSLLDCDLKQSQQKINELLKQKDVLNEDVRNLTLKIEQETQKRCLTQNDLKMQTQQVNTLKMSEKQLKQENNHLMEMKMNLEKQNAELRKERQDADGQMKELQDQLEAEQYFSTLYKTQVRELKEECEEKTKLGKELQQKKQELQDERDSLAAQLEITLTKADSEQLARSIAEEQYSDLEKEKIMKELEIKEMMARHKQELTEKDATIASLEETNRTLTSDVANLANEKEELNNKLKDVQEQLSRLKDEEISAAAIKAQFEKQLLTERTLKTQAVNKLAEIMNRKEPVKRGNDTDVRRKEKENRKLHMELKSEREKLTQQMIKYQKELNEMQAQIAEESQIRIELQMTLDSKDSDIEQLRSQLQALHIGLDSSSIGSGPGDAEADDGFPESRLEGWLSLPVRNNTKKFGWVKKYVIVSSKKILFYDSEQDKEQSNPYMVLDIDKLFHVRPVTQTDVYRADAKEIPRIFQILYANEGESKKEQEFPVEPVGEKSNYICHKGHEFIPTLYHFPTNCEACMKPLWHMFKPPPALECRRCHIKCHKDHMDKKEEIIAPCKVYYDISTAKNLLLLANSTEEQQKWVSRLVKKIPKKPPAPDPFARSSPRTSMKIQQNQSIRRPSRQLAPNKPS
Sequence of RAC-gamma serine/threonine-protein kinase (Q9Y243 whole entry): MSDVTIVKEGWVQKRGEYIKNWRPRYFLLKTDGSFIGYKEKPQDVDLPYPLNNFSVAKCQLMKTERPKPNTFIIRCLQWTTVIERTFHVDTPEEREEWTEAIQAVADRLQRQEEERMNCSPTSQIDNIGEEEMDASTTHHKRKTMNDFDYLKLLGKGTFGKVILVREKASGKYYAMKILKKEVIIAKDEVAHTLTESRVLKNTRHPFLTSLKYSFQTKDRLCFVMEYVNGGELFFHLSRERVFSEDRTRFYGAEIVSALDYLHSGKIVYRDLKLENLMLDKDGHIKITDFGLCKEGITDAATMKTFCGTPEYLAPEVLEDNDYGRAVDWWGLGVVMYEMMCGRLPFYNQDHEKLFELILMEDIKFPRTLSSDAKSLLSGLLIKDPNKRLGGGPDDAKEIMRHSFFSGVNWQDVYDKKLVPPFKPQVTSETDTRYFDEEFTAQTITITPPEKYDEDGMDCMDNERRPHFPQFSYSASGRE

The compound `N=C(N)NCCC[C@@H](NC(=O)[C@@H](CCCNC(=N)N)NC(=O)CCCCCNC(=O)[C@@H](CCCCN)NC(=O)CCCCCNC(=O)c1ccc(-c2ccnc(N)n2)s1)C(N)=O` yielded a Kd in assay [1] of under 3 nM. For the same compound, the results for the IC50 in assay [2] and in assay [3] were 82 nM and 0.27 µM, respectively.

Turning to `NCCCC[C@@H](NC(=O)CCCCCNC(=O)c1cccc(-c2ccncc2)c1)C(=O)NCCCCCC(=O)N[C@H](CCCN=C(N)N)C(=O)N[C@H](CCCN=C(N)N)C(N)=O`, the affinity in assay [1], expressed as Kd, was 3.8 nM. The IC50 was 0.39 µM in assay [4] (read-out: IC50) and 0.9 µM in assay [3].

`NCCCC[C@@H](NC(=O)CCCCCNC(=O)c1cccc(-c2ccnc(N)n2)c1)C(=O)NCCCCCC(=O)N[C@H](CCCN=C(N)N)C(=O)N[C@H](CCCN=C(N)N)C(N)=O`: in assay [1], the Kd worked out at 36 nM. Moreover, the figures for the IC50 in assay [4] (read-out: IC50) and in assay [3] were 0.061 µM and 4.6 µM, respectively.

On to `N=C(N)NCCC[C@@H](NC(=O)[C@@H](CCCNC(=N)N)NC(=O)CCCCCNC(=O)[C@@H](CCCCN)NC(=O)CCCCCNC(=O)c1cn(-c2ncnc3[nH]cnc23)nn1)C(N)=O`, for which the Kd in assay [1] was 800 nM. In addition, the IC50 in assay [3] was determined as 27 µM.

Consider `NCCCC[C@H](NC(=O)[C@@H](CCCN=C(N)N)NC(=O)[C@@H](CCCN=C(N)N)NC(=O)[C@@H](CCCN=C(N)N)NC(=O)[C@@H](CCCN=C(N)N)NC(=O)[C@@H](CCCN=C(N)N)NC(=O)[C@@H](CCCN=C(N)N)NC(=O)CCCCCNC(=O)[C@@H](CCCCN)NC(=O)CCCCCNC(=O)c1ccc(-c2ccnc(N)n2)s1)C(N)=O`, for which the IC50 came to 4.9 nM in assay [2] and 0.042 µM in assay [3].

`CC(=O)NCCCCCC(=O)N[C@H](CCCCN)C(=O)NCCCCCC(=O)N[C@H](CCCNC(=N)N)C(=O)N[C@H](CCCNC(=N)N)C(N)=O`: the Kd in assay [1] stood at 123000 nM. In addition, the IC50 entry was “Not Active” in assay [4] and over 2000 µM in assay [3].

For the compound `NCCCC[C@@H](NC(=O)CCCCCNC(=O)c1ccccc1)C(=O)NCCCCCC(=O)N[C@H](CCCN=C(N)N)C(=O)N[C@H](CCCN=C(N)N)C(N)=O`, binding in assay [1] was characterised by a dissociation constant (Kd) of 8000 nM. For the same compound, the IC50 came out at 183 µM in assay [4] (read-out: IC50) and 360 µM in assay [3].

`NCCCC[C@@H](NC(=O)CCCCCNC(=O)c1ccc(C(N)=O)cc1)C(=O)NCCCCCC(=O)N[C@H](CCCN=C(N)N)C(=O)N[C@H](CCCN=C(N)N)C(N)=O` had a Kd in assay [1] of 177 nM. In addition, the IC50 in assay [4] (read-out: IC50) was 23 µM; in assay [3] it was 28 µM.

`N=C(N)NCCC[C@@H](NC(=O)[C@@H](CCCNC(=N)N)NC(=O)CCCCCNC(=O)[C@@H](CCCCN)NC(=O)CCCCCNC(=O)Nc1ccc(C(N)=O)cc1)C(N)=O` gave a Kd in assay [1] of 6100 nM. Also, the IC50 is 240 µM in assay [4] (read-out: IC50) and 900 µM in assay [3].

In assay [1], `NCCCC[C@@H](NC(=O)CCCCCNC(=O)[C@H]1O[C@@H](n2cnc3c(N)ncnc32)[C@H](O)[C@@H]1O)C(=O)NCCCCCC(=O)N[C@H](CCCN=C(N)N)C(=O)N[C@H](CCCN=C(N)N)C(N)=O` registered a Kd of under 3 nM.

For `NCCCC[C@@H](NC(=O)CCCCCNC(=O)c1ccc(-c2ccnc(N)n2)s1)C(=O)NCCCCCC(=O)N[C@H](CCCN=C(N)N)C(=O)N[C@H](CCCN=C(N)N)C(=O)N[C@H](CCCN=C(N)N)C(=O)N[C@H](CCCN=C(N)N)C(=O)N[C@H](CCCN=C(N)N)C(=O)N[C@H](CCCN=C(N)N)C(N)=O` ({X1-Ahx}-[dK][Ahx][dR][dR][dR][dR][dR][dR]-NH2), the IC50 in assay [3] worked out at 0.012 µM.
